Assays:
Format in all cases: functional
[1] = system: Mus musculus; test: Antitremorine activity(TRM) of mice after peroral administration of 100 mg/kg of compound; No inhibition; conditions: route oral
[2] = system: Mus musculus; test: Antimaximal electroshock seizure (MES) activity in mice after peroral administration of 100 mg/kg of compound; 5/5; conditions: route oral
[3] = system: Mus musculus; test: Antireserpine activity (RES) of mice after peroral administration of 100 mg/kg of compound; No inhibition; conditions: route oral
[4] = system: Mus musculus; test: Antiexploratory activity (EXPL) of mice determined by an antimex activity meter, 100 mg/kg of dose was administered perorally; No inhibition; conditions: route oral
[5] = system: Mus musculus; test: Antireserpine activity (RES) of mice after peroral administration of 100 mg/kg of compound; Slight inhibition (31-50%); conditions: route oral
[6] = system: Mus musculus; test: Antimaximal electroshock seizure (MES) activity in mice after peroral administration of 100 mg/kg of compound; 0/5; conditions: route oral
[7] = system: Mus musculus; test: Antitremorine activity(TRM) of mice after peroral administration of 100 mg/kg of compound; Moderate inhibition (51-71%); conditions: route oral
[8] = system: Mus musculus; test: Antitremorine activity(TRM) of mice after peroral administration of 100 mg/kg of compound; Slight inhibition (31-50%); conditions: route oral
[9] = system: Mus musculus; test: Antiexploratory activity (EXPL) of mice determined by an antimex activity meter, 50 mg/kg of dose was administered perorally; No inhibition; conditions: route oral
[10] = system: Mus musculus; test: Antipentylene tetrazole activity was determined in mice when administered perorally; conditions: po
Outline: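 Groups of five male Std-ddY mice received compound orally in 0.5% tragacanth, then pentylenetetrazole 175 mg/kg ip. Blockade of the tonic extensor component scored as anticonvulsant. ED50 was the dose protecting 50% of animals (Litchfield-Wilcoxon).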

[11] = system: Mus musculus; test: Antimaximal electroshock seizure activity was determined in mice when administered perorally; conditions: po

SMILES: NC(=O)N1CCN(C2=Nc3ccc(Br)cc3CC=C2c2ccccc2)CC1
- inhibition in vivo at 100 mg/kg [1]: < 30%
- Activity [2]: 5
- inhibition in vivo at 100 mg/kg [3]: < 30%
- inhibition in vivo at 100 mg/kg [4]: < 30%

SMILES: Brc1ccc2c(c1)CC=C(c1ccccc1)C(N1CCCCC1)=N2
- inhibition in vivo at 100 mg/kg [1]: < 30%
- inhibition in vivo at 100 mg/kg [5]: 31%
- Activity [6]: 0
- inhibition in vivo at 100 mg/kg [4]: < 30%

SMILES: C1=C(c2ccccc2)C(N2CCN(Cc3ccccc3)CC2)=Nc2ccccc2C1
- inhibition in vivo at 100 mg/kg [1]: < 30%
- Activity [6]: 0
- inhibition in vivo at 100 mg/kg [4]: < 30%

SMILES: Clc1ccc(C2=CCc3ccc(Cl)cc3N=C2N2CCNCC2)cc1.O=C(O)/C=C/C(=O)O
- inhibition in vivo at 100 mg/kg [5]: 31%
- inhibition in vivo at 100 mg/kg [7]: 51%
- Activity [6]: 0
- inhibition in vivo at 100 mg/kg [4]: < 30%

SMILES: CCCc1ccc2c(c1)CC=C(c1ccccc1)C(N1CCN(CC)CC1)=N2.O=C(O)/C=C/C(=O)O
- inhibition in vivo at 100 mg/kg [1]: < 30%
- inhibition in vivo at 100 mg/kg [3]: < 30%
- Activity [6]: 0
- inhibition in vivo at 100 mg/kg [4]: < 30%

SMILES: C1=C(c2ccccc2)C(N2CCNCC2)=Nc2ccccc2C1.O=C(O)/C=C/C(=O)O
- inhibition in vivo at 100 mg/kg [1]: < 30%
- inhibition in vivo at 100 mg/kg [3]: < 30%
- Activity [6]: 0
- inhibition in vivo at 100 mg/kg [4]: < 30%

SMILES: C=CCN1CCN(C2=Nc3ccc(Br)cc3CC=C2c2ccccc2)CC1
- inhibition in vivo at 100 mg/kg [1]: < 30%
- inhibition in vivo at 100 mg/kg [5]: 31%
- Activity [6]: 0
- inhibition in vivo at 100 mg/kg [4]: < 30%

SMILES: CCN1CCN(C2=Nc3ccc(C(C)C)cc3CC=C2c2ccccc2)CC1.O=C(O)/C=C/C(=O)O
- inhibition in vivo at 100 mg/kg [8]: 31%
- inhibition in vivo at 100 mg/kg [3]: < 30%
- Activity [6]: 0
- inhibition in vivo at 100 mg/kg [4]: < 30%

SMILES: O=C(O)/C=C/C(=O)O.OCCN1CCN(C2=Nc3ccccc3CC=C2c2cccc(C(F)(F)F)c2)CC1
- inhibition in vivo at 100 mg/kg [1]: < 30%
- Activity [6]: 0
- inhibition in vivo at 100 mg/kg [4]: < 30%

SMILES: CN1CCN(C2=Nc3ccccc3CC=C2c2cccc(C(F)(F)F)c2)CC1.O=C(O)/C=C/C(=O)O
- inhibition in vivo at 100 mg/kg [1]: < 30%
- Activity [6]: 0
- inhibition in vivo at 100 mg/kg [4]: < 30%

SMILES: O=C(CN1CCN(C2=Nc3ccc(Br)cc3CC=C2c2ccccc2)CC1)c1ccccc1
- inhibition in vivo at 100 mg/kg [1]: < 30%
- inhibition in vivo at 100 mg/kg [3]: < 30%
- Activity [6]: 0
- inhibition in vivo at 100 mg/kg [4]: < 30%

SMILES: COc1ccc(CN2CCN(C3=Nc4ccc(Br)cc4CC=C3c3ccccc3)CC2)cc1
- inhibition in vivo at 100 mg/kg [1]: < 30%
- inhibition in vivo at 100 mg/kg [3]: < 30%
- Activity [6]: 0
- inhibition in vivo at 100 mg/kg [4]: < 30%

SMILES: Brc1ccc2c(c1)CC=C(c1ccccc1)C(N1CCNCC1)=N2.O=C(O)/C=C/C(=O)O
- inhibition in vivo at 100 mg/kg [5]: 31%
- Activity [6]: 0
- inhibition in vivo at 100 mg/kg [4]: < 30%

SMILES: Fc1ccc(C2=CCc3ccccc3N=C2N2CCN(Cc3ccccc3)CC2)cc1
- inhibition in vivo at 50 mg/kg [9]: < 30%

SMILES: C1=C(c2ccccc2)C(N2CCN(c3ccccc3)CC2)=Nc2ccccc2C1
- inhibition in vivo at 100 mg/kg [1]: < 30%
- inhibition in vivo at 100 mg/kg [3]: < 30%
- Activity [6]: 0
- inhibition in vivo at 100 mg/kg [4]: < 30%

SMILES: OCCN1CCN(C2=Nc3ccc(Br)cc3CC=C2c2ccccc2)CC1
- inhibition in vivo at 100 mg/kg [1]: < 30%
- Activity [2]: 5
- ED50 [10]: 13.2 mg/kg
- inhibition in vivo at 100 mg/kg [3]: < 30%
- ED50 [11]: 14.6 mg/kg
- inhibition in vivo at 100 mg/kg [4]: < 30%

SMILES: Clc1ccccc1C1=CCc2cc(Br)ccc2N=C1N1CCNCC1.O=C(O)/C=C/C(=O)O
- inhibition in vivo at 100 mg/kg [1]: < 30%
- inhibition in vivo at 100 mg/kg [3]: < 30%
- Activity [6]: 0
- inhibition in vivo at 100 mg/kg [4]: < 30%

SMILES: Clc1ccc2c(c1)CC=C(c1ccccc1)C(N1CCN(Cc3ccccc3)CC1)=N2
- inhibition in vivo at 100 mg/kg [1]: < 30%
- inhibition in vivo at 100 mg/kg [5]: 31%
- Activity [6]: 0
- inhibition in vivo at 100 mg/kg [4]: < 30%

SMILES: CC(C)c1ccc2c(c1)CC=C(c1ccccc1)C(N1CCN(C)CC1)=N2.O=C(O)/C=C/C(=O)O
- inhibition in vivo at 100 mg/kg [3]: < 30%
- inhibition in vivo at 100 mg/kg [7]: 51%
- Activity [6]: 0
- inhibition in vivo at 100 mg/kg [4]: < 30%

SMILES: O=C(CCN1CCN(C2=Nc3ccc(Br)cc3CC=C2c2ccccc2)CC1)c1ccccc1
- inhibition in vivo at 100 mg/kg [1]: < 30%
- inhibition in vivo at 100 mg/kg [3]: < 30%
- Activity [6]: 0
- inhibition in vivo at 100 mg/kg [4]: < 30%

From ChEMBL document CHEMBL1124216, “A novel class of potential central nervous system agents. 3-Phenyl-2-(1-piperazinyl)-5H-1-benzazepines” (1988)
